EBI2 antag = EBI2 (human) antagonism; P32249; EBI2 beta-arrestin recruitment, luminescence, 7a,25-OHC stimulated; inhibition, % at 5 µM; 360,000 compounds, 0.81% hits; AID 651636; in the data active = inhibition above about 38%;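 note: enzyme fragment complementation signal reports receptor beta-arrestin coupling in cells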
MC4R barr agon = activates human MC4R beta-arrestin recruitment. 360,000 compounds, 0.98% hits. U2OS MC4R beta-arrestin complementation, luminescence; percent of melanotan II response, DMSO zero. P32245. activation, % at 8.9 µM;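 active = activation above a per-plate cutoff, the mean activation of sample wells on that plate plus 3 SD, cut at about 8% in these data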
MC4R antag cAMP = human MC4R antagonism in cAMP assay. 360,000 compounds, 0.48% hits. MC4R-expressing cells, MTII-stimulated cAMP, LANCE TR-FRET. P32245. AID 540295. inhibition, % at 6.5 µM;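 active = inhibition above its plate's cutoff, the mean of tested wells on that plate plus 3 SD, cut at about 29% in these data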
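material = U2OS cells stably expressing human melanocortin 4 receptor (MC4R) | also added = Melanotan II challenge | dosing = single nominal compound dose of 6.5 µM | detection = TR-FRET with Eu-cAMP and labeled anti-cAMP, 671 nm | replication = singlicate | timing = compound 30 min, challenge 1 h, detection 1 h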
HTR2A ag = activates the mouse 5-HT2A serotonin receptor; P35363; CHO-K1 mHTR2A beta-arrestin complementation, luminescence; percent of 30 µM serotonin response; activation, % at 7.6 µM; 360,000 compounds, 0.66% hits;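 active = activation above a run cutoff, the mean activation of all tested compounds plus 3 SD, cut at about 14% in these data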
Target sequence (P35363 whole entry, looked up): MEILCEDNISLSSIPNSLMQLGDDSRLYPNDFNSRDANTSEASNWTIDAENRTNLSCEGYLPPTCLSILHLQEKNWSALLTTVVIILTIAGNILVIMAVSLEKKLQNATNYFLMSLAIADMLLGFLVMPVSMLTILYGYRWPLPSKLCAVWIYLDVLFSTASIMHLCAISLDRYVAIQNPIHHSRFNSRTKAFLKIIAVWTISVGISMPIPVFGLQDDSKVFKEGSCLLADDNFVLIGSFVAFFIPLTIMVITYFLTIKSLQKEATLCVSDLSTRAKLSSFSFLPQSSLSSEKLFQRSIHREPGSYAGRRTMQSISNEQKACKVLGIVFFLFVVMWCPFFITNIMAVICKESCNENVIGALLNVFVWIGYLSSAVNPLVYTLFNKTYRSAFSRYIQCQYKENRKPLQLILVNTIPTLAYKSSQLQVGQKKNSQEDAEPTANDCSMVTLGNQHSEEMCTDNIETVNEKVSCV
U2OS cAMP counter = counter-screen for MC4R antagonists: nonselective cAMP signaling inhibitors; shares compounds with MC4R antag cAMP; parental U2OS, forskolin cAMP, LANCE TR-FRET; inhibition, % at 6.5 µM; 1,600 compounds, 26% hits;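 active = mean inhibition over triplicates above the low-control well mean plus 3 SD, set per campaign, cut at about 13% in these data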;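 note: signal is single emission at 671 nm which falls as cellular cAMP rises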
MC4R cAMP antag = human MC4R cAMP antagonism confirmation. shares compounds with MC4R antag cAMP. MC4R-expressing cells, MTII-stimulated cAMP, TR-FRET. inhibition, % at 6.5 µM. 1,600 compounds, 27% hits. AID 602195; in the data active = inhibition above about 29%
Of the large screens only hits and unclear results are named; the others gave an inactive call (follow-up assays come after a bar, where shown); ! = not confirmed by another sample. A selection: hits, their analogues and other compounds. The true share with any hit is near 2.8%.

C[C@@H]1CN([C@@H](C)CO)C(=O)CCCn2nncc2CO[C@H]1CN(C)C(=O)Nc1ccc(-c2cccs2)cc1	none
CN(CCOc1ccccc1)C(=O)c1ccc(F)c(S(=O)(=O)N2CCOCC2)c1	none
Cc1ccc(C)c(S(=O)(=O)N2CCN(C(=O)c3cnccn3)CC2)c1	none
CSCCC(NC(=O)c1ccc([N+](=O)[O-])cc1Cl)C(=O)OC1CCCCC1=O (stereo not given)	MC4R antag cAMP 31 | U2OS cAMP counter 14 | MC4R cAMP antag 39
O=C(c1nc2ccccn2c1CNCCn1ccc2ccccc21)N1CCOCC1	MC4R antag cAMP 32.5 | U2OS cAMP counter inactive | MC4R cAMP antag inactive
CC(C)(C)OC(=O)NCc1ccc(NC(=O)c2nc[nH]c2C(=O)N[C@@H](Cc2ccccc2)C(=O)OCc2ccccc2)cc1	MC4R barr agon 95, MC4R antag cAMP 63 | U2OS cAMP counter inactive | MC4R cAMP antag 36
CCN(CC(=O)Nc1ccc2c(c1)OCCO2)C(=O)CCc1ccccc1Cl	none
O=C(C1CCCCC1)N1C[C@H](n2cc(-c3ccc(F)cc3)nn2)[C@@H](O)C[C@@H]1c1ccc(Cl)cc1	none
COC(=O)c1ccc(CNC(=O)CN2C(=O)NC(Cc3ccccc3)(c3ccccc3)C2=O)cc1 (stereo not given)	none
COc1cccc(CN2C(=O)c3ccccc3S2(=O)=O)c1	none
CC(C)c1ccccc1NC(=O)Nc1nnc([C@@H]2C[C@H](O)[C@@H](CO)O2)s1	none
CC(C)=CC(=O)N1CCC(n2nccc2NC(=O)CCc2ccccc2)CC1	MC4R antag cAMP 35 | U2OS cAMP counter inactive | MC4R cAMP antag inactive
Cc1ccc(NC(=O)c2cc(N3C(=O)C=CC3=O)ccc2N2CCOCC2)cc1Cl	MC4R antag cAMP 54 | U2OS cAMP counter inactive | MC4R cAMP antag 41
Cc1c(CCOC(=O)C2C3CC4CC(C3)CC2C4)sc[n+]1CC(=O)c1ccc(Br)cc1 (stereo not given)	none
CC1(C)CC(=O)C(C=NCCN2CCN(C3CC(=O)N(c4ccc(Br)cc4)C3=O)CC2)=C(O)C1 (stereo not given)	MC4R antag cAMP 33.4 | U2OS cAMP counter inactive | MC4R cAMP antag inactive
Cc1ccc(CC(=O)N2CCN(c3cccc(C(F)(F)F)c3)CC2)cc1	MC4R antag cAMP 33 | U2OS cAMP counter inactive | MC4R cAMP antag inactive
c1ccc(-c2nc3c([nH]2)CCc2nonc2-3)cc1	MC4R antag cAMP 29.2 | U2OS cAMP counter inactive | MC4R cAMP antag inactive
COCCCNC(=O)/C=C1\Sc2ccccc2N(Cc2ccccc2F)C1=O	MC4R antag cAMP 44 | U2OS cAMP counter 46 | MC4R cAMP antag 34
COc1ccc(OC)c(NC(=O)CSc2nccn2Cc2ccco2)c1	none
CS(=O)(=O)c1ccc(Cl)c(NC(=O)CSc2nc3ccccc3c(=O)n2CCCN2CCOCC2)c1	MC4R antag cAMP 31 | U2OS cAMP counter inactive | MC4R cAMP antag inactive
CCCC(=O)Nc1cc2c(cc1C(=O)c1ccccc1)OCCO2	none
CCn1nc(C)cc1-c1nnc(SCC(=O)Nc2ccccc2)n1CCCOC	none
COc1cccc(-c2nc(SCC(=O)Nc3nc(-c4ccccc4)c(C)s3)[nH]c(=O)c2C#N)c1	none
CCOC(=O)CSc1ccc(-c2nc3cc(C)c(C)cc3[nH]2)cn1	MC4R antag cAMP 34 | U2OS cAMP counter inactive | MC4R cAMP antag inactive
O=[N+]([O-])c1ccc(Oc2ccc(-c3cnc4ccccc4n3)cc2[N+](=O)[O-])cc1	none
CCN(CC)Cc1cc(Oc2ccc(O)c(CN(CC)CC)c2)ccc1O	none (no result: MC4R barr agon, MC4R antag cAMP)
CCOC(=O)c1cccc(N2CC3CNC(=O)C2(C(=O)OC)N3C)c1 (stereo not given)	none
CCCCNC(=O)c1nc(-c2ccc(C(F)(F)F)cc2)oc1-c1ccccc1	none (no result: MC4R barr agon, MC4R antag cAMP)
CC(C)CCOc1ccc(/C=C2\CCn3c2nc2cc(C(=O)O)ccc2c3=O)cc1	MC4R antag cAMP 32.1 | U2OS cAMP counter inactive | MC4R cAMP antag inactive
CCCCn1c(=O)[nH]c(=O)c2c1nc(-c1ccc(C#N)cc1)n2C1CCCC1	MC4R antag cAMP 28.5 | U2OS cAMP counter inactive | MC4R cAMP antag inactive
O=C(COc1cccc2c1CCNC2=O)Nc1ccc(Cl)cc1	MC4R antag cAMP 29 | U2OS cAMP counter inactive | MC4R cAMP antag inactive
CN(C)c1ccc(C(=O)/C=C/c2ccco2)cc1	none
CCNC(=O)Cn1cc(C(F)(F)F)cc(Cl)c1=O	MC4R antag cAMP 30 | U2OS cAMP counter inactive | MC4R cAMP antag inactive
CC(C(=O)c1ccccc1)[n+]1cccc(C(N)=O)c1 (stereo not given)	MC4R antag cAMP 33.0 | U2OS cAMP counter inactive | MC4R cAMP antag inactive
CC1=NNC(=O)/C1=C\c1cn(-c2ccccc2)nc1-c1cccs1	EBI2 antag 68, MC4R antag cAMP 47 | U2OS cAMP counter 22 | MC4R cAMP antag 44
O=C(Nc1nccs1)c1cc2cc(Cl)ccc2oc1=O	MC4R antag cAMP 33 | U2OS cAMP counter inactive | MC4R cAMP antag inactive
COc1ccc(CCNC(=O)C2(C)CCC(=O)N2Cc2ccc(F)cc2Cl)cc1OC (stereo not given)	MC4R antag cAMP 39 | U2OS cAMP counter inactive | MC4R cAMP antag inactive
CCn1c2ccccc2c2cc(NC(=O)COc3ccc(OC)cc3)ccc21	none
Cc1nn(-c2cccc(Cl)c2)c2nc(-c3ccncc3)cc(C(=O)N3CCOCC3)c12	MC4R antag cAMP 34 | U2OS cAMP counter inactive | MC4R cAMP antag inactive
Cc1ccc(-n2c(Cl)c(Cl)nc(Cl)c2=O)cc1	EBI2 antag 52.2, MC4R antag cAMP 45.9 | U2OS cAMP counter 57.2 | MC4R cAMP antag 54.9
O=C(Nc1cccc(-c2nnc(-c3ccco3)o2)c1)c1ccccc1	none
Cc1ccc(-n2nnnc2-c2cnc3ccc(Cl)cc3c2-c2ccccc2)cc1	none
CC1(C(=O)NS(=O)(=O)c2ccc(Cl)s2)CCN1C(=O)C1(c2ccc(Cl)cc2)CC1 (stereo not given)	none
CC(OC(=O)Cn1ccccc1=O)C(=O)Nc1cc(Cl)cc(Cl)c1 (stereo not given)	none
COc1cc(NC(=O)c2csc(-c3ccncc3)n2)cc(C(=O)Nc2cccc(C(F)(F)F)c2)c1	MC4R antag cAMP 39! | U2OS cAMP counter inactive | MC4R cAMP antag inactive
COc1cc(CC(=O)Nc2c(-c3ccccc3)[nH][nH]c2=O)cc(OC)c1	none (no result: MC4R barr agon, MC4R antag cAMP)
N/C(Cc1ccc(Cl)cc1Cl)=N\OC(=O)c1cccs1	none
CCOC(=O)C(C)(C)N(Cc1ccc(C)cc1)S(=O)(=O)c1ccc(Cl)c([N+](=O)[O-])c1	MC4R antag cAMP 31 | U2OS cAMP counter 20 | MC4R cAMP antag 52
Cc1ccc(NC(=O)c2cncc(Br)c2)cc1S(=O)(=O)N(C)C	MC4R antag cAMP 29.3 | U2OS cAMP counter inactive | MC4R cAMP antag inactive
CCN(CC)S(=O)(=O)c1ccc(OC)c(NC(=O)Cn2cnc3c2c(=O)n(C)c(=O)n3C)c1	MC4R antag cAMP 33 | U2OS cAMP counter inactive | MC4R cAMP antag inactive

Compound activity deposited in PubChem BioAssay by several laboratories.
